From article PMC9465827 (ACS Medicinal Chemistry Letters, 2022)
In brackets after ≈: the same amount, converted by molar mass.

Legend:
[1] = test system: Madin-Darby canine kidney (MDCK) cells with canine MDR1 knocked out; assay: MDCK permeability assay; type: in vitro ADME; settings: apical to basolateral direction
Outline: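 MDCK cells with endogenous canine MDR1 knocked out. Transport of the test compound was measured in the apical-to-basolateral direction. Permeability was reported in 10^-6 cm/s. Data were accepted only when compound recovery was 70%-130%.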

Kinetic solubility = type: physicochemical; settings: PBS buffer, pH 7.4, aqueous buffer, kinetic from dmso stock

| SMILES | permeability (passive diffusion rate), level in words [1] | solubility kinetic at 24 h (Kinetic solubility) |
| --- | --- | --- |
| O=C(Cn1ccnc1)Nc1ccc(C2CCCCC2)cc1 [1c] | high | – |
| CC(=O)N1CC(C(=O)Nc2ccc(C3CCCCC3)cc2)C1 [1i] | high | – |
| CN(Cc1cccnc1)C(=O)c1ccc(C2CCCCC2)cc1 [2c'] | highly permeable | – |
| O=C(Nc1ccc([C@H]2[C@@H](F)[C@@H](F)C[C@@H](F)[C@H]2F)cc1)c1cn[nH]c1 [J-1b] | – | 136 µM (≈ 46.4 µg/mL) |
| CN(Cc1cccnc1)C(=O)c1ccc([C@H]2[C@@H](F)[C@@H](F)C[C@@H](F)[C@H]2F)cc1 [J-2c'] | highly permeable | – |
